Results from ChEMBL document CHEMBL1133105, “Antimalarial, antitrypanosomal, and antileishmanial activities and cytotoxicity of bis(9-amino-6-chloro-2-methoxyacridines): influence of the linker” (J Med Chem, 2000).

Columns and labels:
[1] = system: Leishmania infantum; test: Percentage of activity against Leishmania infantum 6.25 uM; format: functional
Outline: (§1)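 Starch-stimulated mouse peritoneal macrophages, 30 000/well, infected after 24 h with spleen-derived L. infantum amastigotes (10:1) together with 2-fold drug dilutions (12.5–1.56 µM). Incubated 7 days at 37 °C, 5% CO2. Wright-stained slides scored microscopically as % reduction of total parasite load or of infected macrophages. Uninfected treated cultures judged microscopically for macrophage toxicity.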

[2] = system: Leishmania infantum; test: Percentage of activity against Leishmania infantum at 1.56 uM; format: functional; outline: as §1
[3] = system: Leishmania infantum; test: In Vitro evaluation for the percentage of activity towards Leishmania infantum at 12.5 uM Concentration; format: functional; outline: as §1
[4] = system: Leishmania infantum; test: Percentage of activity against Leishmania infantum at 3.13 uM; format: functional; outline: as §1
[5] = system: MRC5; test: Cytotoxicity on MRC-5 cells at 12.5 uM; format: functional; details: Homo sapiens
Outline: (§2)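 MRC-5 human diploid embryonic lung cells seeded at 5 000/well, washed after 24 h, then given 2-fold drug dilutions (25, 12.5, 6.25, 3.13 µM) in RPMI + 5% FCS, final DMSO below 0.5%. Incubated 7 days at 37 °C, 5% CO2. MTT colorimetric read-out, scored as % reduction of absorbance at 540 nm versus untreated controls.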

[6] = system: MRC5; test: Cytotoxicity on MRC-5 cells at 25 uM; format: functional; details: Homo sapiens; outline: as §2
[7] = system: MRC5; test: Cytotoxicity on MRC-5 cells at 3.13 uM; format: functional; details: Homo sapiens; outline: as §2
[8] = system: MRC5; test: Cytotoxicity on MRC-5 cells at 6.25 uM; format: functional; details: Homo sapiens; outline: as §2
[9] = system: Plasmodium falciparum; test: In vitro sensitivity for Plasmodium falciparum FcB1R; format: functional, organism-based
Outline: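 Asynchronous P. falciparum cultures in human erythrocytes (0.5% parasitemia, 1% haematocrit) exposed to serially diluted drug for 24 h at 37 °C. [3H]hypoxanthine (0.5 µCi/well) then added for a further 24 h. Uptake compared with drug-free controls on the same plate. IC50 taken from the concentration–response curve, averaged over independent experiments. DMSO ≤0.1%.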

[10] = system: Trypanosoma cruzi; test: Percentage of activity against Trypanosoma cruzi at 1.56 uM; format: functional
Outline: (§3)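 Mouse peritoneal macrophages, 30 000/well, infected after 24 h with about 100 000 T. cruzi trypomastigotes per well plus 2-fold drug dilutions (12.5–1.56 µM). Incubated 4 days at 37 °C, 5% CO2. Methanol-fixed, Giemsa-stained and scored microscopically as % reduction of total parasite load (free trypomastigotes plus intracellular amastigotes) versus untreated controls.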

[11] = system: Trypanosoma cruzi; test: Percentage of activity against Trypanosoma cruzi at 12.5 uM; format: functional; outline: as §3
[12] = system: Trypanosoma cruzi; test: Percentage of activity against Trypanosoma cruzi at 3.13 uM; format: functional; outline: as §3
[13] = system: Trypanosoma cruzi; test: Percentage of activity against Trypanosoma cruzi at 6.25 uM Concentration; format: functional; outline: as §3
[14] = system: Trypanosoma brucei; test: Percentage of activity against Trypanosoma brucei at 6.25 uM; format: functional
Outline: (§4)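 Bloodstream-form T. brucei in HMI-9 medium, 10 000 parasites/well, exposed to 12.5, 6.25, 3.13 and 1.56 µM drug for 4 days. Read-out is % inhibition of parasite multiplication. Macrophage toxicity judged on mouse primary peritoneal macrophages.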

[15] = system: Trypanosoma brucei; test: Percentage of activity against Trypanosoma brucei at 12.5 uM; format: functional; outline: as §4
[16] = system: Trypanosoma brucei; test: Percentage of activity against Trypanosoma brucei at 1.56 uM; format: functional; outline: as §4
[17] = system: Trypanosoma brucei; test: Percentage of activity against Trypanosoma brucei at 3.13 uM; format: functional; outline: as §4
[18] = system: Leishmania infantum; test: Percentage of activity against Leishmania infantum at 6.25 uM; Toxic upon mouse primary peritoneal macrophages; format: functional, organism-based; outline: as §1
[19] = system: Leishmania infantum; test: Percentage of activity against Leishmania infantum at 12.5 uM Concentration; Toxic upon mouse primary peritoneal macrophages; format: functional, organism-based; outline: as §1
[20] = system: Trypanosoma cruzi; test: Percentage of activity against Trypanosoma cruzi at 12.5 uM; Toxic upon mouse primary peritoneal macrophages; format: functional, organism-based; outline: as §3
[21] = system: Trypanosoma cruzi; test: In Vitro evaluation for the percentage of activity towards Trypanosoma cruzi at 6.25 uM Concentration; Toxic upon mouse primary peritoneal macrophages; format: functional, organism-based; outline: as §3

| Compound | Antileishmanial activity (% reduction of parasite load) [1] [%] | Antileishmanial activity (% reduction of parasite load) [2] [%] | Percent inhibition of Leishmania infantum [3] [%] | Percent antileishmanial activity (reduction of parasite load) [4] [%] | cytotoxicity at 12.5 µM [5] [%] | cytotoxicity at 25 µM [6] [%] | cytotoxicity at 3.13 µM [7] [%] | cytotoxicity at 6.25 µM [8] [%] | IC50 [9] [nM] | Parasite load reduction [10] [%] | T. cruzi parasite load reduction [11] [%] | Reduction of T. cruzi parasite load [12] [%] | Reduction of T. cruzi parasite load [13] [%] | Inhibition of parasite multiplication [14] [%] | Inhibition of parasite multiplication [15] [%] | Percent inhibition of parasite multiplication [16] [%] | Parasite growth inhibition [17] [%] | Cytotoxicity [18] | Cytotoxicity [19] | Cytotoxicity [20] | other results |
| --- | --- | --- | --- | --- | --- | --- | --- | --- | --- | --- | --- | --- | --- | --- | --- | --- | --- | --- | --- | --- | --- |
| COc1ccc2nc3cc(Cl)ccc3c(NCCCN(CCCNc3c4ccc(Cl)cc4nc4ccc(OC)cc34)C(=O)CNC(=O)OC(C)(C)C)c2c1 | 60 | 0 | 80 | 40 | 100 | 100 | 0 | 20 | 92 | 0 | 80 | 0 | 40 | 100 | 100 | 100 | 100 | – | – | – | – |
| COc1ccc2nc3cc(Cl)ccc3c(NCCCN(CCCNc3c4ccc(Cl)cc4nc4ccc(OC)cc34)C(=O)C(CO)NC(=O)OC(C)(C)C)c2c1 (stereo not drawn) | 0 | 0 | 40 | 0 | 0 | 0 | 0 | 0 | 247 | 0 | 80 | 0 | 20 | 100 | 100 | 100 | 100 | – | – | – | – |
| COc1ccc2nc3cc(Cl)ccc3c(NCCCN(CCCNc3c4ccc(Cl)cc4nc4ccc(OC)cc34)C(=O)C(COC(C)=O)NC(=O)OC(C)(C)C)c2c1 (stereo not drawn) | 80 | 0 | 90 | 60 | 90 | 100 | 20 | 40 | 63 | 0 | 70 | 0 | 40 | 100 | 100 | 100 | 100 | – | – | – | – |
| COc1ccc2nc3cc(Cl)ccc3c(NCCCCN(CCCNc3c4ccc(Cl)cc4nc4ccc(OC)cc34)C(=O)C(C)NC(=O)OC(C)(C)C)c2c1 (stereo not drawn) | 40 | 0 | 70 | 20 | 100 | 100 | 0 | 0 | 330 | 0 | 90 | 20 | 70 | 100 | 100 | 100 | 100 | – | – | – | – |
| COc1ccc2nc3cc(Cl)ccc3c(NCCN(CCNc3c4ccc(Cl)cc4nc4ccc(OC)cc34)C(=O)C(C)NC(=O)OC(C)(C)C)c2c1 (stereo not drawn) | 60 | 0 | 90 | 20 | 0 | 100 | 0 | 0 | 109 | 0 | 60 | 0 | 40 | 100 | 100 | 99 | 100 | – | – | – | – |
| COc1ccc2nc3cc(Cl)ccc3c(NCCCN(CCCNc3c4ccc(Cl)cc4nc4ccc(OC)cc34)C(=O)C(N)CN)c2c1 (stereo not drawn) | – | 0 | – | 0 | 0 | 0 | 0 | 0 | > 500 | 0 | – | 40 | – | 100 | – | 99 | 100 | Toxic | Toxic | Toxic | Cytotoxicity [21]: Toxic |
| COc1ccc2nc3cc(Cl)ccc3c(NCCCN(CCCNc3c4ccc(Cl)cc4nc4ccc(OC)cc34)C(=O)C(C)NC(=O)OCC3c4ccccc4-c4ccccc43)c2c1 (stereo not drawn) | – | 0 | – | 40 | 100 | 100 | 100 | 100 | 232 | 0 | – | 0 | – | 100 | 100 | 100 | 100 | Toxic | Toxic | Toxic | Cytotoxicity [21]: Toxic |
| COc1ccc2nc3cc(Cl)ccc3c(NCCCN(CCCNc3c4ccc(Cl)cc4nc4ccc(OC)cc34)C(=O)CCC(=O)O)c2c1 | 0 | 0 | 0 | 0 | 0 | 0 | 0 | 0 | 270 | 0 | 0 | 0 | 0 | 95 | 100 | 60 | 80 | – | – | – | – |
| COc1ccc2nc3cc(Cl)ccc3c(NCCCN(CCCNc3c4ccc(Cl)cc4nc4ccc(OC)cc34)C(=O)C(C)N)c2c1 (stereo not drawn) | 0 | 0 | 0 | 0 | 100 | 100 | 20 | 40 | > 500 | 0 | 0 | 0 | 0 | 100 | 100 | 100 | 100 | – | – | – | – |
| COc1ccc2nc3cc(Cl)ccc3c(NCCCN(CCCNc3c4ccc(Cl)cc4nc4ccc(OC)cc34)C(=O)C(CN)NC(=O)OC(C)(C)C)c2c1 (stereo not drawn) | – | 0 | – | 0 | 37 | 39 | 0 | 0 | 307 | 0 | – | 40 | – | 100 | – | 99 | 100 | Toxic | Toxic | Toxic | Cytotoxicity [21]: Toxic |
